Activity calls are given as the source filed them. The calls are words filed in the database; no cut-off is given here.
Tests used:
Aurora kinase B [1] = target: T1, Aurora kinase B (Homo sapiens, UniProt Q96GD4); assay: Inhibition of Aurora B kinase in human HeLa Kyoto cells assessed as induction of accumulation of cells at 16N DNA contant incubated for 48 hrs at 10 uM by flow cytometry; format: cell-based
In short: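 Cells were treated for 48 h, stained with propidium iodide, and DNA content was analysed by flow cytometry. Cells with 8N and 16N DNA content were scored as a readout of defective cytokinesis.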

Aurora kinase A [2] = target: T2, Aurora kinase A (Homo sapiens, UniProt O14965); assay: Binding affinity to human Aurora A kinase expressed in Escherichia coli BL21 cells incubated for 1 hr by active site directed binding competition assay
T2 sequence (O14965 whole entry): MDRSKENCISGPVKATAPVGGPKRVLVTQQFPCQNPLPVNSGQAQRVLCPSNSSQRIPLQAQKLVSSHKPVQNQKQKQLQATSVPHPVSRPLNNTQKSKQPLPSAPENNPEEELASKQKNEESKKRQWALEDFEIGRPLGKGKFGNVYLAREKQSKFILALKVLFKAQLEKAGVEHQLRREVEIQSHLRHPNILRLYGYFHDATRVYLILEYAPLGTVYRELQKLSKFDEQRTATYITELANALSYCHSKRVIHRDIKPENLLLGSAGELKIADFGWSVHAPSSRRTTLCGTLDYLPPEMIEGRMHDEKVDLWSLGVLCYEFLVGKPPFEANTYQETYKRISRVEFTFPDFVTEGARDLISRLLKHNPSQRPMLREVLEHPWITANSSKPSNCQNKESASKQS
In short: (§1)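 Kinome scan of 456 kinases using an active-site-directed binding competition assay, followed by determination of binding affinities (Kd). Aurora B in this scan was free enzyme without INCENP.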

[3] = target: Phosphatidylinositol 4,5-bisphosphate 3-kinase catalytic subunit gamma isoform (Homo sapiens, UniProt P48736); assay: Binding affinity to human PIK3CG expressed in Escherichia coli BL21 cells incubated for 1 hr by active site directed binding competition assay; in short: as §1
Phosphatidylinositol 4,5-bisphosphate 3-kinase catalytic subunit gamma isoform, sequence (P48736 whole entry, canonical isoform): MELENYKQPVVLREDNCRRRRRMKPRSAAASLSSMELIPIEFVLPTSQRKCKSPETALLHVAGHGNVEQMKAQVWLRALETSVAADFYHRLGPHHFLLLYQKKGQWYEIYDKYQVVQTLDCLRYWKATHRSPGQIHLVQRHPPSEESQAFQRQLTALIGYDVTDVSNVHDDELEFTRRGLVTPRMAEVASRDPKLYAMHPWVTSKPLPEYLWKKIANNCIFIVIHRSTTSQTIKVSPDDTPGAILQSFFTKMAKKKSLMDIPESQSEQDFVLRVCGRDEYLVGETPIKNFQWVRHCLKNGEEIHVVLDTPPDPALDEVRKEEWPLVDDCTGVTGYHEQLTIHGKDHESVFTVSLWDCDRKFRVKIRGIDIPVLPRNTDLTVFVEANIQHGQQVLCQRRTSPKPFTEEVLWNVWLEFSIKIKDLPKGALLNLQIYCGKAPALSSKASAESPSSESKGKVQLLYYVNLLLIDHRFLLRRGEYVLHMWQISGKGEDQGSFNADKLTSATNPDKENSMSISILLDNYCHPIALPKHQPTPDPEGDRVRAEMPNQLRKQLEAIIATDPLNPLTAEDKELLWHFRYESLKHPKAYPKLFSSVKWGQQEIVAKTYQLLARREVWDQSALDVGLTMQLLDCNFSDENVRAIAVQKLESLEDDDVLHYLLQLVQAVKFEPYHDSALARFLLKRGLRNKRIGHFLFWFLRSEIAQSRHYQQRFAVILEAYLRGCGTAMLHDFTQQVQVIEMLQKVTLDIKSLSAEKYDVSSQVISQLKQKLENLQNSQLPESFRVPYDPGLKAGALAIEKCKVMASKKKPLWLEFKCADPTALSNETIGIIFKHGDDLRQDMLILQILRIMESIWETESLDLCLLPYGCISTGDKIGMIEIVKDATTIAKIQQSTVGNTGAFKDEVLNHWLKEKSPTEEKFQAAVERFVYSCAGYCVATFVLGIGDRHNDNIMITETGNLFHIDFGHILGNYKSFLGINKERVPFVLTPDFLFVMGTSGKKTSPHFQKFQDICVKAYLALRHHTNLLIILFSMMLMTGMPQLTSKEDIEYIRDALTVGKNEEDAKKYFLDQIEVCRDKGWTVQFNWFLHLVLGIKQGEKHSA

[4] = target: Macrophage colony-stimulating factor 1 receptor (Homo sapiens, UniProt P07333); assay: Binding affinity to auto-inhibited human CSF1R expressed in Escherichia coli BL21 cells incubated for 1 hr by active site directed binding competition assay; in short: as §1
Macrophage colony-stimulating factor 1 receptor, sequence (P07333 whole entry): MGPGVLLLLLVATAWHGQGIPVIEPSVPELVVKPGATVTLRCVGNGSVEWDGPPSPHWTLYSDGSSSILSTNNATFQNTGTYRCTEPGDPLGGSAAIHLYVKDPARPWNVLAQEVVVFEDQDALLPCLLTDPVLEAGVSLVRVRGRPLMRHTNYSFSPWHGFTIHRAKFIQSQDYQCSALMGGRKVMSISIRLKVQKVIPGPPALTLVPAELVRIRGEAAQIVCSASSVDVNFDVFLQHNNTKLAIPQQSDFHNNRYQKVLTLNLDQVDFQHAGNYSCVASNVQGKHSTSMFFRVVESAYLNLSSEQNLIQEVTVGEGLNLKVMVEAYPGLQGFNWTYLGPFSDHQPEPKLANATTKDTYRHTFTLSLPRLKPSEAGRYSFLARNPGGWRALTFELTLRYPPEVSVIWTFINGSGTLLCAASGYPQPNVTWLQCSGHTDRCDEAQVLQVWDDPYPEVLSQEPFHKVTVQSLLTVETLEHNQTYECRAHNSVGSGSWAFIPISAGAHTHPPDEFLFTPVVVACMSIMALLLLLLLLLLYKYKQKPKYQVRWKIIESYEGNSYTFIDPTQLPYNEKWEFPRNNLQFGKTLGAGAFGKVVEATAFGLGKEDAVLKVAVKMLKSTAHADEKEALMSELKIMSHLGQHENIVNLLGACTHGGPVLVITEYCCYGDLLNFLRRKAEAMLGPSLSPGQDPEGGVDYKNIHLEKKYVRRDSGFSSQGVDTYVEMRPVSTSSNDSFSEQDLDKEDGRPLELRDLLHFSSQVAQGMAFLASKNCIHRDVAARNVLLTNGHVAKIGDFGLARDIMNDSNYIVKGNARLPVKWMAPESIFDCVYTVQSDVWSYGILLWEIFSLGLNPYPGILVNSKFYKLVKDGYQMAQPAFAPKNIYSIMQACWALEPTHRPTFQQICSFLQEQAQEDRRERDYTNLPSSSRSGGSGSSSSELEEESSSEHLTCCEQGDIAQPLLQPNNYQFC

[5] = Glutathione reactivity at 30 uM assessed as GSH adduct formation after 24 hrs in presence of 5 mM GSH, pH 7.4 buffer at 37 degC by LC-MS method
In short: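 Test compound at 30 µM was incubated with 5 mM GSH in H2O/CH3CN (4:1) at 37 °C and followed by LC-MS over 24 h. The GSH adduct was identified by MS. Parent was quantified by integrating its 310 nm absorption peak against 9-methylcarbazole as internal control. Values are the average of two independent experiments.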

Aurora kinase A [6] = target: T2, Aurora kinase A; assay: Inhibition of His-tagged human Aurora A kinase ([…] residues) expressed in Escherichia coli BL21 (DE3) Rosetta cells using biotinylated STK2 substrate incubated for 30 mins in presence of 2 uM TPX2 by HTRF assay
In short: (§2)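 Biochemical kinase inhibition was read by HTRF with 20 µM ATP. Aurora B was assayed as its complex with the activator INCENP. For Aurora A, IC50 curves were recorded at different TPX2 concentrations.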

Aurora kinase C = target: T3, Aurora kinase C (Homo sapiens, UniProt Q9UQB9); assay: Binding affinity to human Aurora C kinase expressed in Escherichia coli BL21 cells incubated for 1 hr by active site directed binding competition assay; in short: as §1
T3 sequence (Q9UQB9 whole entry): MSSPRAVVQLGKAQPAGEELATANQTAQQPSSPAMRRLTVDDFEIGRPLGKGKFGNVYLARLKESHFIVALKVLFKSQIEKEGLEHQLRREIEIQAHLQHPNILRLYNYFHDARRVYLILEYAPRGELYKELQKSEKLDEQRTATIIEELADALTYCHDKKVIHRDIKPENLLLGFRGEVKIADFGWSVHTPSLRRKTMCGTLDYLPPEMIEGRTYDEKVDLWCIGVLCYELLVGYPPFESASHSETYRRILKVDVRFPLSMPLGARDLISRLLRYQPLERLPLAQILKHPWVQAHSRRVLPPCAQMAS

[7] = target: Aurora kinase B/Inner centromere protein (Homo sapiens, UniProt Q96GD4); assay: Inhibition of Aurora-B/INCENP (unknown origin) using biotinylated STK2 substrate incubated for 30 mins by HTRF assay; format: protein-complex assay; in short: as §2
Aurora kinase B/Inner centromere protein, sequence (Q96GD4 whole entry): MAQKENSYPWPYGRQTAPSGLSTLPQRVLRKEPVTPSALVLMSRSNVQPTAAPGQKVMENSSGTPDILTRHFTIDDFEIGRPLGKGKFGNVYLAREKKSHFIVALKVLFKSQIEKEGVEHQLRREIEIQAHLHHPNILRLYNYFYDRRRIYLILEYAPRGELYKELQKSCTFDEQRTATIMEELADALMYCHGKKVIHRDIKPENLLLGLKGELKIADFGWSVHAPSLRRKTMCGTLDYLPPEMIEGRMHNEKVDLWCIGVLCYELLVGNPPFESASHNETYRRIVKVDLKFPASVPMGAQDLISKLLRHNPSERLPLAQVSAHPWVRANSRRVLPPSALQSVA
Aurora kinase B/Inner centromere protein, sequence (Q9NQS7 whole entry, further chain): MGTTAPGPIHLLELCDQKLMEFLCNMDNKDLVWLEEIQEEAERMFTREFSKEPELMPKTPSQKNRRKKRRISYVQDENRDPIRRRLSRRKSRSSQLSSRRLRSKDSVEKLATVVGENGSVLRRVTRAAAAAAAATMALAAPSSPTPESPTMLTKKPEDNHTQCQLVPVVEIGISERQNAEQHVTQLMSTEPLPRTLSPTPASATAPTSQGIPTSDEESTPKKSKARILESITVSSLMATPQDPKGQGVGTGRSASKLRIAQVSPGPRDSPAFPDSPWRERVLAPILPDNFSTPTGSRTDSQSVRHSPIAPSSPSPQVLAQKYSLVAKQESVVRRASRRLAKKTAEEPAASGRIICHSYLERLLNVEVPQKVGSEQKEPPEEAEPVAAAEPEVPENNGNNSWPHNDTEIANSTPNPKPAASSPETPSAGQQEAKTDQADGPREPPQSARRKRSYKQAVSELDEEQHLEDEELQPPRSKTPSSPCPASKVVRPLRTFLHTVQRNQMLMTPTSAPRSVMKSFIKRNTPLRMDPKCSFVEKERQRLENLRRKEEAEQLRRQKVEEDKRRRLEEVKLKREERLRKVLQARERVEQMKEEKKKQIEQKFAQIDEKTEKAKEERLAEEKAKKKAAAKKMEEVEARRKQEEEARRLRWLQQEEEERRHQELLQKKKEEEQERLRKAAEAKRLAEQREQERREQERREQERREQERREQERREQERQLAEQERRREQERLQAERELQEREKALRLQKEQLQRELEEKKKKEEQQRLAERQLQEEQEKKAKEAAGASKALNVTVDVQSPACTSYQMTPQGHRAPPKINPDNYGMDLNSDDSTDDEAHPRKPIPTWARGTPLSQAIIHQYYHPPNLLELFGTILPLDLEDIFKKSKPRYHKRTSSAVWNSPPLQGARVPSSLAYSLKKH

HeLa Kyoto = assay: Increase in mitotic index in human HeLa Kyoto cells incubated for 20 hrs; format: functional, cell-based
In short: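 HeLa Kyoto cells were incubated overnight with compound, and the fraction of mitotic cells was scored. The experiment was repeated twice; mean ± SD.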

Aurora kinase B [8] = target: T1, Aurora kinase B; assay: Binding affinity to human Aurora B kinase expressed in Escherichia coli BL21 cells incubated for 1 hr by active site directed binding competition assay; in short: as §1
[9] = target: T4, Aurora kinase A (Homo sapiens) (UniProt O14965); assay: Binding affinity to His-tagged human Aurora A kinase ([…] residues) expressed in Escherichia coli BL21 (DE3) Rosetta cells assessed as reduction in Aurora A binding to TPX-labeled human TPX2 N-terminal domain (1 to 43 residues) at 125 uM incubated for 30 mins by microscale thermophoresis method
T4 sequence (whole entry): T2 sequence (O14965 whole entry)

T1 sequence (Q96GD4 whole entry): as the sequence (Q96GD4 whole entry) above

inhibition (Aurora kinase B [1]): Active
Kd (Aurora kinase A [2]): 5 nM
Kd [3]: 1500 nM
Kd [4]: 120 nM
IC50 (Aurora kinase A [6]): 1400 nM
Kd (Aurora kinase C): 10.8 nM
IC50 [7]: 150 nM
Kd (Aurora kinase B [8]): 10.1 nM
Activity [9]: Active
Compound: CCc1ccc(/N=C2\S/C(=C\c3ccnc(Nc4ccc(C(=O)O)cn4)c3)C(=O)N2C)cc1
Drug metabolism [5]: 50%
Stability [5]: Stable
Activity (HeLa Kyoto): Dose-dependent effect

— ChEMBL document CHEMBL3861974, “Discovery of a Selective Aurora A Kinase Inhibitor by Virtual Screening” (J Med Chem, 2016)
